# Assays:
# Type in all cases: functional
# Mus musculus [1] = species on record: Mus musculus; experiment: Effect on antagonism of nicotine-induced tonic-extensor convulsions (TE) in Carworth farms male albino mice
# In short: (§1)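 Male albino CF-1 mice (18–22 g). Compounds were dissolved or suspended in 0.25% aqueous methylcellulose and given ip to groups of four or six mice per dose, at multiple dose levels spaced 0.3 log apart. ED50 values were calculated by the Spearman–Karber method.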
# Mus musculus [2] = species on record: Mus musculus; experiment: Effect on loss of traction (Tr) in Carworth farms male albino mice; in short: as §1
# Mus musculus [3] = species on record: Mus musculus; experiment: Effect on bicuculline-induced tonic-extensor convulsions (B) in Carworth farms male albino mice; in short: as §1
# Mus musculus [4] = species on record: Mus musculus; experiment: Effect on prolongation of hypoxic survival time (HS) in Carworth farms male albino mice; in short: as §1
# Mus musculus [5] = species on record: Mus musculus; experiment: Effect on potentiation of gamma-butyrolactone-induced sleep (gamma-B) in Carworth farms male albino mice; in short: as §1
# Mus musculus [6] = species on record: Mus musculus; experiment: Effect on pentylenetetrazole-induced clonic convulsions (P) in Carworth farms male albino mice; in short: as §1
# Mus musculus [7] = species on record: Mus musculus; experiment: Effect on antagonism of nicotine-induced death (D) in Carworth farms male albino mice; in short: as §1
# Mus musculus [8] = species on record: Mus musculus; experiment: Effect on bicuculline-induced tonic-extensor convulsions (B) in Carworth farms male albino mice.
# In short: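 CF-1 male albino mice, 18–22 g. Unless otherwise indicated, compounds were dissolved or suspended in 0.25% aqueous methylcellulose and given ip to groups of 4 or 6 mice per dose. Several dose levels were spaced at 0.3 log intervals. ED50 was calculated by the Spearman–Karber method.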
# Mus musculus [9] = species on record: Mus musculus; experiment: Effect on antagonism of nicotine-induced tonic-extensor convulsions (TE) in Carworth farms male albino mice.; in short: as §1
Compound,ED50 (Mus musculus [1]),ED50 (Mus musculus [2]),ED50 (Mus musculus [3]),ED50 (Mus musculus [4]),ED50 (Mus musculus [5]),ED50 (Mus musculus [6]),ED50 (Mus musculus [7]),ED50 (Mus musculus [8]),ED50 (Mus musculus [9])
Cc1nnc2n1-c1ccc(Cl)cc1CN=C2N1CCN(C)CC1,> 100 mg/kg,> 100 mg/kg,> 50 mg/kg,40 mg/kg,40 mg/kg,> 50 mg/kg,–,–,–
Cc1nnc2n1-c1ccc(Cl)cc1C(N1CCN(CCO)CC1)=NC2,> 100 mg/kg,> 100 mg/kg,–,–,–,–,> 100 mg/kg,–,–
CCCCCCNC1=NCc2nnc(C)n2-c2ccc(Cl)cc21,> 100 mg/kg,> 100 mg/kg,–,–,–,–,> 100 mg/kg,–,–
Cc1nnc2n1-c1ccc(Cl)cc1CN=C2N1CCCC1,> 6 mg/kg,> 6 mg/kg,–,–,> 6 mg/kg,–,–,> 6 mg/kg,–
Cc1nnc2n1-c1ccc(Cl)cc1CN=C2N1CCOCC1,> 100 mg/kg,> 100 mg/kg,> 50 mg/kg,–,> 50 mg/kg,40 mg/kg,–,–,–
Cc1nnc2n1-c1ccc(Cl)cc1C(N1CCOCC1)=NC2,80 mg/kg,> 100 mg/kg,–,–,–,–,71 mg/kg,–,–
Cc1nnc2n1-c1ccc(Cl)cc1C(N1CCCCC1)=NC2,0.4 mg/kg,0.3 mg/kg,0.7 mg/kg,0.3 mg/kg,0.9 mg/kg,1.1 mg/kg,0.4 mg/kg,–,–
Cc1nnc2n1-c1ccc(Cl)cc1C(N1CCCCCC1)=NC2,> 100 mg/kg,> 100 mg/kg,–,–,–,–,> 100 mg/kg,–,–
Cc1nnc2n1-c1ccc(Cl)cc1C(N1CCCC1)=NC2,18 mg/kg,> 100 mg/kg,> 50 mg/kg,> 50 mg/kg,7.4 mg/kg,> 50 mg/kg,18 mg/kg,–,–
CN1C(=O)CN=C(c2ccccc2)c2cc(Cl)ccc21 [DIAZEPAM],0.28 mg/kg,7 mg/kg,2.6 mg/kg,0.2 mg/kg,0.035 mg/kg,0.1 mg/kg,0.28 mg/kg,–,–
Cc1nnc2n1-c1ccc(Cl)cc1CN=C2N1CCCCCC1,> 100 mg/kg,> 100 mg/kg,–,–,–,–,–,–,–
Cc1nnc2n1-c1ccc(Cl)cc1C(N1CCN(c3ccccc3)CC1)=NC2,> 100 mg/kg,> 100 mg/kg,–,–,–,–,> 100 mg/kg,–,–
Cc1nnc2n1-c1ccc(Cl)cc1CN=C2N1CCCCC1,–,> 100 mg/kg,–,–,–,–,–,–,> 100 mg/kg
Cc1nnc2n1-c1ccc(Cl)cc1C(c1ccccc1)=NC2 [ALPRAZOLAM],0.02 mg/kg,0.6 mg/kg,0.2 mg/kg,0.2 mg/kg,0.08 mg/kg,0.1 mg/kg,0.02 mg/kg,–,–
Cc1nnc2n1-c1ccc(Cl)cc1C(N1CCN(C)CC1)=NC2,> 100 mg/kg,> 100 mg/kg,–,–,–,–,> 100 mg/kg,–,–

# From ChEMBL document CHEMBL1121489, “6-(Substituted-amino)-4H-s-triazolo[4,3-a][1,4]benzodiazepines and 4-(substituted-amino)-6H-s-triazolo[4,3-a][1,4]benzodiazepines with potential antianxiety activity” (1980)
